Experimental data taken from ChEMBL document CHEMBL5053511, “Discovery of a Novel BCL-XL PROTAC Degrader with Enhanced BCL-2 Inhibition” (J Med Chem, 2021).
Activity calls are given as the source filed them. The rule behind the calls is not given here.

Key:
[1] = biological target: T1, von Hippel-Lindau disease tumor suppressor/Bcl-2-like protein 1 (Homo sapiens, UniProt Q07817+P40337); experiment: Protac activity at VHL/BCL-XL in human platelets assessed as decrease in BCL-XL protein level at up to […] measured after 16 hrs by Western blot analysis; settings: Platelet
In short: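 Washed human platelets were treated for 16 h at a range of concentrations, and BCL-XL was measured by western blotting.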
Target sequence in this assay (P40337 whole entry, looked up): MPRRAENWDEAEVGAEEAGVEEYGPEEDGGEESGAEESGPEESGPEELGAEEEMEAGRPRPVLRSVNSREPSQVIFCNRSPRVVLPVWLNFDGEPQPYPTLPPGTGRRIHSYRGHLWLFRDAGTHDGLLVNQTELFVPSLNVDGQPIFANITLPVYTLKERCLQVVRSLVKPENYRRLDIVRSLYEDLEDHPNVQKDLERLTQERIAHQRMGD
Target sequence in this assay (Q07817 whole entry, looked up): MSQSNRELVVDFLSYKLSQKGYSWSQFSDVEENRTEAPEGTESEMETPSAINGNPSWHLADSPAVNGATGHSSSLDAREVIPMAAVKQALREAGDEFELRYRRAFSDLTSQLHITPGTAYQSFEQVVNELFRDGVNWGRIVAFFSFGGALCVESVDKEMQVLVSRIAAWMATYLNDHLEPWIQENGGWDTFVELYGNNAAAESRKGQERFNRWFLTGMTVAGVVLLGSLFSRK

[2] = biological target: T1, von Hippel-Lindau disease tumor suppressor/Bcl-2-like protein 1; experiment: Protac activity at VHL/BCL-XL in human MOLT-4 cells assessed as decrease in BCL-XL protein level by densitometric analysis; assay type: cell-based
In short: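 MOLT-4 or RS4;11 cells were treated at a range of concentrations for 16 h. BCL-XL was immunoblotted with β-actin loading control, and band densitometry was normalised to β-actin. Mean ± SD of three independent experiments in triplicate.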
Target sequence in this assay (Q07817 whole entry): as the sequence (Q07817 whole entry, looked up) above
Target sequence in this assay (P40337 whole entry): as the sequence (P40337 whole entry, looked up) above

RS4-11 = experiment: Cytotoxicity against human RS4-11 cells assessed as reduction in cell viability measured after 48 hrs by MTS assay; assay type: functional, cell-based; settings: RS4-11, 48 h
MOLT-4 = experiment: Induction of apoptosis in human MOLT-4 cells assessed as late apoptotic cells at 10 nM measured after 48 hrs in presence of QVD by annexinV-FITC/propidium iodide staining based flow cytometry (reference value: 1%); assay type: functional
Bcl-2-like protein 1 = Bcl-2-like protein 1 (Homo sapiens, UniProt Q07817); experiment: Displacement of biotin-tagged LWAAQRYGRELRRMSDEFEGSFKGL from human BCL-XL expressed in Escherichia coli measured after 2 hrs by AlphaScreen assay
Chain of Bcl-2-like protein 1 (Q07817 whole entry): as the sequence (Q07817 whole entry, looked up) above
In short: (§1)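 AlphaScreen displacement, run with or without VCB. Anti-His acceptor beads were added for 1 h at room temperature, then streptavidin donor beads for 30 min in the dark. Ki was fitted by one-site competitive model from peptide concentration and measured Kd values; reported as mean ± SD of at least two experiments in triplicate.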

[3] = Binding affinity to C-terminal His-tagged human BCL-2 (1 to 211 residues) expressed in Escherichia coli/recombinant human VHL (54 to end residues) fused to human N-terminal GST-tagged elongin-C/elongin -B/N-terminal His-tagged CUL2/Rbx1 expressed in baculovirus infected Sf21 insect cells measured after 2 hrs by AlphaScreen assay
In short: as §1, with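 “VCB. Biotin-Bim (80 nM, for BCL-2) or biotin-Bad (16 nM, for BCL-XL) was combined with serially diluted compound and 6×His protein in 25 mM HEPES pH 7.5, 100 mM NaCl, 0.1% BSA, 0.005% Tween 20.” for “VCB.”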

[4] = Binding affinity to human BCL-XL expressed in Escherichia coli/recombinant human VHL (54 to end residues) fused to human N-terminal GST-tagged elongin-C/elongin -B/N-terminal His-tagged CUL2/Rbx1 expressed in baculovirus infected Sf21 insect cells assessed as ternary complex formation at up to 100000 nM measured after 30 mins by AlphaLISA assay
In short: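 Cell-free ternary complex AlphaLISA: 6×His-tagged BCL-XL, BCL-2 or MCL-1 (20 nM) mixed with serially diluted compound (4× dilution) and GST-VCB (20 nM) in 25 mM HEPES pH 7.5, 100 mM NaCl, 0.1% BSA, 0.005% Tween 20. After 30 min at room temperature, glutathione donor beads were added for 15 min, then anti-His acceptor beads for 45 min in the dark. Luminescence was plotted against log compound concentration.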

[5] = biological target: T1, von Hippel-Lindau disease tumor suppressor/Bcl-2-like protein 1; experiment: Binding affinity to Halo-tagged VHL/HiBiT-tagged BCL-XL (unknown origin) expressed in HEK293T cells assessed as ternary complex formation at up to 100000 nM measured after 6 hrs by NanoBRET assay; assay type: cell-based
In short: (§2)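 NanoBRET in live HEK 293T cells. Cells were transfected with HaloTag-VHL (1 µg), HiBit-BCL-XL or HiBit-BCL-2 (10 ng) and LgBit (10 ng). After 24 h they were seeded at 2×10^4 per well in Opti-MEM with 4% FBS, with or without HaloTag 618 ligand, and held overnight. Serial compound doses were given for 6 h at 37 °C, then Nano-Glo substrate was added and mBRET ratios read. Mean ± s.e.m. of two experiments in triplicate.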
Target sequence in this assay (P40337 whole entry, looked up): as the sequence (P40337 whole entry, looked up) above
Target sequence in this assay (Q07817 whole entry, looked up): as the sequence (Q07817 whole entry, looked up) above

[6] = biological target: von Hippel-Lindau disease tumor suppressor/Apoptosis regulator Bcl-2 (Homo sapiens) (UniProt P10415+P40337); experiment: Binding affinity to Halo-tagged VHL/HiBiT-tagged BCL-2 (unknown origin) expressed in HEK293T cells assessed as ternary complex formation at up to 100000 nM measured after 6 hrs by NanoBRET assay; assay type: cell-based; in short: as §2
Chain of von Hippel-Lindau disease tumor suppressor/Apoptosis regulator Bcl-2 (Homo sapiens) (P10415 whole entry, looked up): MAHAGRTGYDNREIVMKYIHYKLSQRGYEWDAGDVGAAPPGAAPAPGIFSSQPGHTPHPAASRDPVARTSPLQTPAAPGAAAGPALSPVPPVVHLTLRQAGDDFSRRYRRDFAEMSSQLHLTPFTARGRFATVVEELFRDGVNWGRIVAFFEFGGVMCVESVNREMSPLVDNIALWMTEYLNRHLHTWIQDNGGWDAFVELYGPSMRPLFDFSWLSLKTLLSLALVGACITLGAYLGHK
Chain of von Hippel-Lindau disease tumor suppressor/Apoptosis regulator Bcl-2 (Homo sapiens) (P40337 whole entry, looked up): as the sequence (P40337 whole entry, looked up) above

[7] = biological target: T1, von Hippel-Lindau disease tumor suppressor/Bcl-2-like protein 1; experiment: Binding affinity to VHL/ BCL-XL in human RS4-11 cells assessed as ternary complex formation at up to 300 nM measured after 12 hrs in presence of VHL-032 by immunoprecipitation assay; assay type: cell-based
Target sequence in this assay (P40337 whole entry, looked up): as above
Target sequence in this assay (Q07817 whole entry, looked up): as the sequence (Q07817 whole entry, looked up) above

Cc1ncsc1-c1ccc([C@H](C)NC(=O)[C@@H]2C[C@@H](O)CN2C(=O)[C@@H](NC(=O)CCCCCCCCC(=O)NC[C@]2(C)CCC(c3ccc(Cl)cc3)=C(CN3CCN(c4ccc(C(=O)NS(=O)(=O)c5ccc(N[C@H](CCN6CCOCC6)CSc6ccccc6)c(S(=O)(=O)C(F)(F)F)c5)cc4)CC3)C2)C(C)(C)C)cc1
Activity [1]: inactive | DC50 [2]: 14.3 nM | IC50 (RS4-11): 11.3 nM | Activity (MOLT-4): 13% | Ki (Bcl-2-like protein 1): 2.59 nM | Kd [3]: 0.53 nM | Activity [4]: Active | Activity [5]: Active | Activity [6]: Active | Activity [7]: inactive
